Molecules are shown by their SMILES. Activity calls are given as the source filed them. No cut-off for these calls is given here.

Series [1] in a line: Inhibition of rat recombinant protein farnesyltransferase expressed in Sf9 cells by [3H]-scintillation proximity assay. In general terms: In a scintillation proximity assay essentially only radioactivity close to the scintillant gives light.
Series [2] relates to Trypanosoma cruzi. The experiment in a line: Antitrypanosomal activity against Trypanosoma cruzi Tulahuen amastigotes expressing beta-galactosidase in mouse 3T3 fibroblast after 7 days by […]. The format is functional, organism-based. Conditions: 168 h. (Alamar Blue is a resazurin reagent that responds to reducing activity.)
Series [3] in a line: Ratio of IC50 for rat recombinant protein farnesyltransferase to EC50 for Trypanosoma cruzi Tulahuen expressing beta-galactosidase.
The target in a further series is Cytochrome P450 3A4 (Homo sapiens, UniProt P08684). The experiment in a line: Inhibition of human recombinant CYP3A4. The format is ADME.
Series [4] addresses Sterol 14-alpha demethylase (Trypanosoma cruzi (strain CL Brener)) (UniProt Q7Z1V1). Description: Inhibition of Trypanosoma cruzi recombinant sterol 14-alpha-demethylase assessed as drug/enzyme molar ratio required to produce 50 percent decrease in turnover number.
For series [5], the target named is T1, Lanosterol 14-alpha demethylase (Homo sapiens, UniProt Q16850).
T1 sequence (Q16850 whole entry): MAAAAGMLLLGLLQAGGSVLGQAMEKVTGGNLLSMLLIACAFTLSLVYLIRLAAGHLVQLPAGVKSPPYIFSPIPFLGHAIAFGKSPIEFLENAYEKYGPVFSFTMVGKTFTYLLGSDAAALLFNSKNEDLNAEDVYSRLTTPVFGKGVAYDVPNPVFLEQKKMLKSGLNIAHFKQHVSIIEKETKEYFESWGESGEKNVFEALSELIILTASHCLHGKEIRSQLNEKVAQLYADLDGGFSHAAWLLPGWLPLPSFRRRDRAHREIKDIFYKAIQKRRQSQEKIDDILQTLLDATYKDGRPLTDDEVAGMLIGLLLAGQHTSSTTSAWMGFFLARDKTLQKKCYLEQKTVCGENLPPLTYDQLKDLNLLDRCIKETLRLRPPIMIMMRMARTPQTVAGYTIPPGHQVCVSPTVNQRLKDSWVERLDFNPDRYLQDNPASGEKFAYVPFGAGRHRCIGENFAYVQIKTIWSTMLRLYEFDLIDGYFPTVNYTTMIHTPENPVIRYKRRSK
Description: Inhibition of human sterol 14-alpha-demethylase assessed as drug/enzyme molar ratio required to produce 50 percent decrease in turnover number.

Series [6] in a line: Cmax in BALB/c mouse at 50 mg/kg, po. The class given is ADME, organism-based. More on the design: dose 50 mg/kg, route oral. Conditions: in vivo. The gist of the method: (§1)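 Single oral gavage dose of 50 mg/kg, suspended at 10 mg/ml in 20% (w/v) hydroxypropyl beta-cyclodextrin, to uninfected female BALB/c mice (7–8 weeks, ~20 g); timed tail blood, plasma extracted with acetonitrile using an internal standard, quantified by reversed-phase LC-MS (electrospray ion trap); three mice averaged.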

Series [7] is described as follows: Elimination half life in BALB/c mouse at 50 mg/kg, po. The class given is ADME, organism-based. Details: dose 50 mg/kg, route oral. The following applies: in vivo, read-out: beta t1/2 (converted). Summed up: as §1
Series [8] concerns Trypanosoma cruzi. The experiment in a line: Antitrypanosomal activity against Trypanosoma cruzi Tulahuen trypomastigotes infected in BALB/c mouse assessed as suppression of parasitemia at 100 mg/kg, po twice a day after 7 days of infection for 8 to 13 days and 50 mg/kg, po for 14 to 27 days measured weekly for 8 weeks by microscopy. The class given is functional, organism-based. Summed up:
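Female BALB/c mice, 7–8 weeks old, infected s.c. with 5×10^3 Tulahuen trypomastigotes; parasitemic by day 7. From day 8, groups of 5–6 were gavaged 100 mg/kg twice daily (days 8–13), then 50 mg/kg twice daily (days 14–27), in 20% w/v hydroxypropyl-β-cyclodextrin. Parasitemia read in 5 μL tail blood over 50 high-power fields. Day-103 cardiac blood cultured at 28 °C, checked weekly for 8 weeks.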

The test system of series [9] is Trypanosoma cruzi. Description: Antitrypanosomal activity against Trypanosoma cruzi Tulahuen trypomastigotes infected in BALB/c mouse assessed as suppression of parasitemia in blood culture at 100 mg/kg, po twice a day after 7 days of infection for 8 to 13 days and 50 mg/kg, po for 14 to 27 days measured after 100 days by microscopy. The class given is functional, organism-based. Summed up: (§2)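 Female BALB/c mice (7–8 weeks) infected subcutaneously with 5×10^3 Tulahuen trypomastigotes; oral gavage from day 8, groups of 5–6, for 20 days. Benznidazole 100 mg/kg once daily days 8–27; test agents 100 mg/kg twice daily days 8–13 then 50 mg/kg twice daily days 14–27; vehicle 20% hydroxypropyl beta-cyclodextrin twice daily. Parasitemia counted in 5 μL tail blood over 50 high-powered fields.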

The test system of a further series is Mus musculus. Description: Toxicity in BALB/c mouse at 50 mg/kg, po administered twice a day. The format is organism-based. Details: dose 50 mg/kg, route oral. The following applies: in vivo. The gist of the method:
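Infected female BALB/c mice given oral gavage in 20% hydroxypropyl beta-cyclodextrin, 100 mg/kg twice daily days 8–13 then 50 mg/kg twice daily days 14–27; monitored for weight loss and adverse effects.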

In series [10] the test system is Trypanosoma cruzi. The experiment in a line: Antitrypanosomal activity against Trypanosoma cruzi Tulahuen trypomastigotes infected in BALB/c mouse assessed as suppression of parasitemia at 100 mg/kg, po after 7 days of infection for 8 to 27 days measured weekly for 8 weeks by microscopy. The class given is functional, organism-based. More on the design: dose 100 mg/kg. The gist of the method: as §2

Series [11] is described as follows: Terminal half life in po dosed human administered twice a day. The format is ADME, organism-based. The following applies: in vivo, read-out: beta t1/2 (converted).

Cytochrome P450 3A4, sequence (P08684 whole entry): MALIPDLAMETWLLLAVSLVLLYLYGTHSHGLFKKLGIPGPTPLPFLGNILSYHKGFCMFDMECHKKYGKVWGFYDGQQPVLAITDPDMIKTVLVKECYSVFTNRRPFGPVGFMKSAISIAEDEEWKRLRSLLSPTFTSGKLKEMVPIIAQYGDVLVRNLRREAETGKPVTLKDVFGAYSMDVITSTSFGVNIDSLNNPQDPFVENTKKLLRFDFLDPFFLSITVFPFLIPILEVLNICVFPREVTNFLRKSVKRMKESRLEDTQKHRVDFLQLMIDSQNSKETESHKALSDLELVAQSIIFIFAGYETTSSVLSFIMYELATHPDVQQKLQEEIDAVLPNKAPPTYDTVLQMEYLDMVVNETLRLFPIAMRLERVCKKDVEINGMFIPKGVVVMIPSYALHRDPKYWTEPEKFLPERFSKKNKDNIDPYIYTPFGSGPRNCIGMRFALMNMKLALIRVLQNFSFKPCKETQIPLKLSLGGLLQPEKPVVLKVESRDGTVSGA
Sterol 14-alpha demethylase (Trypanosoma cruzi (strain CL Brener)), sequence (Q7Z1V1 whole entry, looked up): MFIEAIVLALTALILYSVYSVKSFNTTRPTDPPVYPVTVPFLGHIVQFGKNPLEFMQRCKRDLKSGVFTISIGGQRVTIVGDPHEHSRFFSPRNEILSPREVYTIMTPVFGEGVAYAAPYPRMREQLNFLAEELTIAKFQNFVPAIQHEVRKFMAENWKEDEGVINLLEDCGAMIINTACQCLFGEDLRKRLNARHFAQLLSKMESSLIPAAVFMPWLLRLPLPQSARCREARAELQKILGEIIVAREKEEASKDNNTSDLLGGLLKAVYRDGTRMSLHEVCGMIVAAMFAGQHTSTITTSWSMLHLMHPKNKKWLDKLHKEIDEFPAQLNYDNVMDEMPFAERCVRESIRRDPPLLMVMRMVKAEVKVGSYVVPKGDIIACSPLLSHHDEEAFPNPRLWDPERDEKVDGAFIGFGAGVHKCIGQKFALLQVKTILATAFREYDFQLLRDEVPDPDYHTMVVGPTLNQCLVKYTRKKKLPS

As usually defined, the IC50 is the concentration that inhibits the measured activity by half. As usually defined, the EC50 is the concentration needed to bring the measured effect to its halfway point. A lower EC50 goes with an effect from little substance. With `Cn1cncc1[C@@](N)(c1ccc2ccccc2c1)c1ccc2c(c1)c(-c1cccc(Cl)c1)cc(=O)n2C`, in series [1], the half-maximal inhibitory concentration (IC50) was determined as 17 nM. This molecule returned an EC50 in the series on Trypanosoma cruzi [2] of 45 nM. In [3], the Ratio IC50/EC50 was 0.4.
For the molecule `Cn1cncc1[C@@](N)(c1ccc(Cl)cc1)c1ccc2c(c1)c(-c1ccccc1)cc(=O)n2C`, the IC50 in series [1] amounted to 4 nM. This molecule showed an EC50 in the series on Trypanosoma cruzi [2] of 12 nM. In [3], the Ratio IC50/EC50 is 0.3.
As to `Cc1c(Cl)cccc1-c1cc(=O)n(C)c2ccc([C@](N)(c3ccc(Cl)cc3)c3cncn3C)cc12` (racemic), the IC50 in series [1] was 294 nM; at Cytochrome P450 3A4, 1300 nM. Besides, a half-maximal response in the series with Trypanosoma cruzi [2] (EC50) required 21 nM. Moreover, the Ratio IC50/EC50 in series [3] was found to be 14. Further, the figures for the Activity in series [4] and in series [5] were 0.65 and more than 100, respectively.
On to `Cc1ccccc1-c1cc(=O)n(C)c2ccc([C@](N)(c3ccc(Cl)cc3)c3cncn3C)cc12` (racemic), for which the IC50 came to 300 nM in series [1] and 1350 nM at Cytochrome P450 3A4. In addition, in the series on Trypanosoma cruzi [2], a half-maximal effect (EC50) was put at 23 nM. For the same molecule, the Ratio IC50/EC50 in series [3] amounted to 13.
Regarding `Cn1cncc1[C@@](N)(c1ccc(Cl)cc1)c1ccc2c(c1)c(-c1cccc3ccccc13)cc(=O)n2C` (racemic), the IC50 in series [1] was 485 nM. The concentration giving a half-maximal response (EC50) with Trypanosoma cruzi [2] stood at 22 nM. In addition, the Activity is 0.85 in series [4] and more than 100 in series [5].
What is called Cmax is the peak of the concentration-time curve. For `CO[C@](c1ccc(Cl)cc1)(c1ccc2c(c1)c(-c1cccc(Cl)c1C)cc(=O)n2C)c1cncn1C` (racemic), the values for the half-maximal inhibitory concentration (IC50) (in series [1]; on Cytochrome P450 3A4) were more than 5000 nM and 870 nM, respectively. In the series on Trypanosoma cruzi [2], this molecule yielded an EC50 of 0.6 nM. The Ratio IC50/EC50 in [3] is more than 8300. Further, the highest level in [6] (Cmax) was 5 µM. For the same molecule, the half-life in [7] is 4 h. For the same molecule, the result in the series with Trypanosoma cruzi [8], in the series with Trypanosoma cruzi [9] and in the series on Trypanosoma cruzi [10] was Active. The Activity result in the series with Mus musculus was “Non-toxic”; in series [4], 0.62; in [5], 48.
For the molecule `Cc1cc([C@@](N)(c2ccc3c(c2)c(-c2cccc(Cl)c2)cc(=O)n3C)c2cncn2C)ccc1Cl` (racemic), the IC50 in series [1] was determined as 13 nM. Moreover, it took 23 nM to reach a half-maximal effect in the series with Trypanosoma cruzi [2] (EC50). Further, in [3], the Ratio IC50/EC50 is 0.6.
For the molecule `Cn1cncc1[C@](N)(c1ccc(Cl)cc1)c1ccc2c(c1)c(-c1cccc(Cl)c1)cc(=O)n2C` [(S)-TIPIFARNIB], the Activity in series [4] was 0.74; in series [5] it was more than 100.
As for `CC(=O)N1CCN(c2ccc(OCC3COC(Cn4ccnc4)(c4ccc(Cl)cc4Cl)O3)cc2)CC1` (configuration not stated) [KETOCONAZOLE], the response in the series with Trypanosoma cruzi [2] was half-maximal at 0.3 nM (EC50). The Activity in series [4] amounted to 0.75; in series [5], 2.3.
`CC[C@@H]([C@H](C)O)n1ncn(-c2ccc(N3CCN(c4ccc(OC[C@@H]5CO[C@@](Cn6cncn6)(c6ccc(F)cc6F)C5)cc4)CC3)cc2)c1=O` [POSACONAZOLE] registered an EC50 in the series with Trypanosoma cruzi [2] of 0.3 nM.
Turning to `Cn1cncc1[C@@](N)(c1ccc(Cl)cc1)c1ccc2c(c1)c(-c1cccc(Cl)c1)cc(=O)n2C` [TIPIFARNIB], in [1], the IC50 came to 0.7 nM. Further, the midpoint of the response in the series with Trypanosoma cruzi [2], the EC50, lay at 4 nM. The result in the series with Trypanosoma cruzi [8] was inactive. Further, the Activity in series [4] is 0.48; in series [5] it was more than 100. For the same molecule, the half-life in [11] is 16 h.

The values are drawn from ChEMBL document CHEMBL1152782, “Rational modification of a candidate cancer drug for use against Chagas disease” (J Med Chem, 2009).
